C2C12 statin: suppression of simvastatin myotoxicity; C2C12 myotubes + simvastatin, ATP luminescence, 48 h; scaled: DMSO 0, geranylgeraniol control 100; rescue of ATP level, % at 7.49 µM; hit rate 0.78% among 330,000;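 active means mean ATP rescue above about 67%, or every replicate alone reaching that limit, limit read from the data, passing the limit was not always enough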;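 further: myotubes were challenged with 10 µM simvastatin during compound exposure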
DENV2 CPE rescue: DENV2-induced cell death inhibition | DENV2-infected cells, cytopathic effect rescue, plate reader | CPE inhibition, % at 9.99 µM | hit rate 1.7% among 350,000 | AID 651640; in the data active means CPE inhibition above about 20%, passing the limit was not always enough; tested in BHK-21 cells
Cneo AK release: Cryptococcus neoformans lysis via adenylate kinase release; C. neoformans lysis, adenylate kinase release luminescence, 4 h; normalised: neutral wells 0, clomiphene wells 100; lysis activity, % at 15 µM; hit rate 0.2% among 360,000; AID 651654;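 active means mean lysis activity across replicates of at least 80%, whatever share of replicates individually reach that level; inactive means mean lysis activity below 80%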
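Assay system: Cryptococcus neoformans yeast cells / Dosing: single-point compound dose / Timing: 4 h at 37 °C static, read 1 h later / Measured by: luminescence of released adenylate kinase using an AK detection reagent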
Xi reactivation: X-chromosome reactivation activator | hit rate 0.055% among 360,000 | XiGFP mouse fibroblasts, % GFP-positive cells imaging, 3 d; cells co-treated with 5-aza-dC sensitizer; scaled so ellipticine positive control = 100% | activation, % at 7.58 µM | AID 743238;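 active means mean normalized replicate activation at least 10% and every replicate at or above 10%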
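Material: XiGFP fibroblasts, SV40-immortalized; Buffer or medium: DMEM containing 5-aza-dC; Compound dosing: single point; Times: 3 days compound exposure.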
Each line names hits and unclear results; the compound was inactive in the other large screens; ! = a repeat was not active. A selection: hits, their analogues and other compounds. The true share with any hit is near 2.1%.

O=C([C@@H]1[C@@H](CO)[C@@H]2Cn3c(cccc3=O)[C@H]1N2C(=O)CC1CC1)N1CCCCC1	DENV2 CPE rescue 148.4
Cc1cccc(NC2=NC(C)(C)N=C(N)N2)c1C	C2C12 statin 112 (no result: DENV2 CPE rescue, Xi reactivation)
COc1ccccc1CNC(=O)C[C@@H]1C[C@H]2c3cc(NC(=O)Nc4ccccc4F)ccc3O[C@H]2[C@@H](CO)O1	Cneo AK release 94 (no result: DENV2 CPE rescue)
CN1OC[C@@H]2CN(Cc3cc(Cl)cc(Cl)c3)[C@H](c3cccc(-c4ccc(C#N)cc4)c3)C[C@@H]21	DENV2 CPE rescue 24
CC(=O)Oc1cccc(N2C(=O)c3cccc4c([N+](=O)[O-])ccc(c34)C2=O)c1	Xi reactivation 12.5
COc1ccccc1-c1ccc([C@H]2[C@@H](CO)N(C(C)=O)[C@@H]2CN(C)C(C)=O)cc1	none (no result: C2C12 statin, Cneo AK release)
O=C(Nc1cccc(C(=O)O)c1)/C(=C\c1ccco1)NC(=O)c1ccccc1Cl	none
C[C@@H]1CCCCO[C@H](CN(C)Cc2ccc(C(F)(F)F)cc2)[C@H](C)CN([C@@H](C)CO)C(=O)c2cc(NC(=O)c3ccccc3)ccc2O1	DENV2 CPE rescue 140 (no result: C2C12 statin)
N#C[C@@H]1[C@@H](c2ccc(C#CC3CCCCC3)cc2)[C@H](CO)N1C(=O)Cc1ccccn1	DENV2 CPE rescue 67.0
C/C=C/c1ccc([C@@H]2[C@H]3CN(C(=O)Nc4ccc(OC)cc4)CCCCN3[C@H]2CO)cc1	Cneo AK release 114 (no result: C2C12 statin)
O=C(CSc1nc2[nH]c(=O)cc(O)c2s1)Nc1nncs1	none
Cc1nc(SCCC(=O)O)c2cc(-c3ccccc3)sc2n1	C2C12 statin 66.8
C[C@H]1CN([C@@H](C)CO)C(=O)c2cc(NC(=O)Nc3ccc(F)cc3)ccc2O[C@H]1CN(C)Cc1ccccc1	DENV2 CPE rescue 25
CCC(=O)Nc1ccc2c(c1)OC[C@H](C)N(Cc1ccccn1)C[C@@H](C)[C@H](OC)CN(C)C2=O	DENV2 CPE rescue 31.7
CCCC(=O)Nc1ccc2c(c1)C(=O)N(C)C[C@@H](OC)[C@@H](C)CN(Cc1ccccn1)[C@@H](C)CO2	none
CN1c2ccc(Br)cc2[C@@H]2[C@@H](CCN2C(=O)Cc2cccnc2)[C@@H]1CO	Cneo AK release 90
CO[C@@H]1CN(C)C(=O)c2ccc(NC(=O)C3CCOCC3)cc2OC[C@@H](C)N(CC2CCCCC2)C[C@H]1C	DENV2 CPE rescue 53.7
CCCCCOCC1CC(C/C(C)=N/NC(N)=S)C(=O)O1 (stereo unspecified)	none (no result: C2C12 statin, Cneo AK release)
COc1ccc(-c2cnc3c(c2)C(=O)N([C@@H](C)CO)C[C@H](C)[C@@H](CN(C)S(C)(=O)=O)O3)cc1	Cneo AK release 81
COC(=O)C1=C(C)N(Cc2ccc(Br)cc2)C(=S)NC1c1ccc(F)cc1 (stereo unspecified)	none (no result: C2C12 statin, Cneo AK release)
Cc1cccc(-c2ccc([C@H]3[C@H](CO)N4C(=O)CN(C(=O)NC5CCCCC5)C[C@@H]34)cc2)c1	none (no result: C2C12 statin, Cneo AK release)
COc1ccc(NC(=O)CC2C(=O)N(c3cccc(OC)c3)C(=O)N2CCC(C)C)cc1 (stereo unspecified)	C2C12 statin 93 (no result: DENV2 CPE rescue, Xi reactivation)
CCNc1nc2nonc2nc1NCC	none (no result: DENV2 CPE rescue, Xi reactivation)
Cc1noc(C)c1NC(=O)Nc1cccc2c1O[C@H](CN(C)C(=O)NC1CCCCC1)[C@H](C)CN([C@@H](C)CO)C2=O	none
COC(=O)C[C@H]1CC[C@H]2[C@H](COc3ccc(NS(C)(=O)=O)cc3C(=O)N2C)O1	none
COc1ccc(-c2cnc3c(c2)C(=O)N([C@H](C)CO)C[C@H](C)[C@H](CN(C)C(=O)NC2CCCC2)O3)cc1	none
COc1ccc2c3c([nH]c2c1)[C@H](CO)N(C(=O)C1CCCCC1)CC31CCN(C(=O)NC(C)C)CC1	DENV2 CPE rescue 29.4 (no result: C2C12 statin, Cneo AK release)
O=C(C1CCCCC1)N1CC2(C1)[C@H](c1ccccc1)[C@H](CO)N2C(=O)c1cccnc1	DENV2 CPE rescue 27.7 (no result: C2C12 statin, Cneo AK release)
C[C@H]1CN([C@@H](C)CO)C(=O)CCCn2cc(nn2)CO[C@@H]1CN(C)S(=O)(=O)c1ccc(Oc2ccccc2)cc1	DENV2 CPE rescue 35!
O=C(C[C@@H]1C=C[C@@H](NC(=O)C2CC2)[C@@H](CO)O1)NCCCN1CCOCC1	none
Cc1noc(C)c1S(=O)(=O)N(C)C[C@H]1Oc2ccc(NC(=O)NC3CCCCC3)cc2CC(=O)N([C@H](C)CO)C[C@H]1C	none
COc1ccc(NC(=O)Nc2ccc3c(c2)C(=O)N([C@@H](C)CO)C[C@H](C)[C@H](CN(C)C(=O)Nc2cccc4ccccc24)O3)cc1	DENV2 CPE rescue 31
O=S(=O)(Nc1nc(SCc2ccc(Cl)cc2)n[nH]1)c1ccc(F)cc1	DENV2 CPE rescue 29 (no result: C2C12 statin)
O=C(c1ccccn1)N1CC2(C1)[C@H](c1ccccc1)[C@H](CO)N2C(=O)C1CCC1	none (no result: C2C12 statin, Cneo AK release)
O=C(Nc1ccccc1)c1ccccc1CSc1ccccc1	DENV2 CPE rescue 44
Cc1nc(C(F)(F)F)ccc1C(=O)N1CCC1(C)C(=O)NCc1ccc(Cl)cc1 (stereo unspecified)	DENV2 CPE rescue 69
CC=Cc1ccc2n(c1=O)C[C@@H]1[C@@H](CO)[C@H](C(=O)NCc3ccc(F)cc3)[C@H]2N1CC (mixture of isomers)	none
CCS(=O)(=O)NCC[C@H]1CC[C@H](NC(=O)C2CC2)[C@H](CO)O1	none (no result: C2C12 statin, Cneo AK release)
COc1ccc(CN(C)C[C@H]2Oc3ccc(NC(=O)Cc4ccccc4)cc3CC(=O)N([C@H](C)CO)C[C@@H]2C)cc1	none (no result: C2C12 statin, Cneo AK release)
O=C(C[C@@H]1C=C[C@H](NC(=O)NC2CCCCC2)[C@@H](CO)O1)NCc1ccc(F)cc1	none
C[C@@H]1CCCCO[C@@H](CN(C)CC2CC2)[C@H](C)CN([C@H](C)CO)C(=O)c2cc(NC(=O)CCCN(C)C)ccc2O1	DENV2 CPE rescue 43 (no result: C2C12 statin, Cneo AK release)
CO[C@H]1CN(C)C(=O)c2ccc(NC(C)=O)cc2OC[C@H](C)N(C(=O)C2CCOCC2)C[C@@H]1C	none (no result: C2C12 statin, Cneo AK release)
CCCCOC(=O)Cn1c(=O)c2c(nc3n2CCCCN3c2ccc(C)cc2)n(C)c1=O	C2C12 statin 103.4 (no result: DENV2 CPE rescue, Xi reactivation)
N#C[C@H]1[C@@H](c2ccccc2-c2ccc(F)cc2)[C@@H](CO)N1c1ncc(-c2ccccc2)s1	DENV2 CPE rescue 23 (no result: C2C12 statin, Cneo AK release)
CC(C)C[C@@H](CN1CCC[C@@H]1CN1C(=S)NC[C@@H]1Cc1ccc(O)cc1)N1C[C@H](Cc2ccc(O)cc2)N(CC2CCCCC2)C1=S	DENV2 CPE rescue 28
O=C(Cn1cnc2c(cnn2-c2ccc(Cl)cc2)c1=O)NCC1CCCO1 (stereo unspecified)	C2C12 statin 85 (no result: DENV2 CPE rescue, Xi reactivation)
O=S(=O)(c1cccc(F)c1)N1CC[C@H]2[C@H](CO)Nc3ccc(C#Cc4ccccc4F)cc3[C@H]21	none
Cc1noc(C)c1NC(=O)Nc1ccc2c(c1)C(=O)N([C@@H](C)CO)C[C@H](C)[C@@H](CN(C)Cc1ccc(-c3ccccc3)cc1)O2	none
CCOC(=O)C1(CC)NC(c2ccco2)C2C(=O)N(CC)C(=O)C21 (stereo unspecified)	none (no result: DENV2 CPE rescue, Xi reactivation)
COc1ccccc1CN1C[C@@H](C)[C@@H](OC)CN(C)C(=O)c2ccc(NC(C)=O)cc2OC[C@@H]1C	none

Assay outcomes as filed in PubChem.
